Data on five compounds can be found in ChEMBL document CHEMBL3351639, “Fluorinated analogues of marsanidine, a highly α2-AR/imidazoline I1 binding site-selective hypotensive agent. Synthesis and biological activities” (Eur J Med Chem, 2014).

Data set [1] concerns Rattus norvegicus. Nature of the data set: Cardiovascular activity in anesthetized Wistar rat assessed as maximal reduction in heart rate at 0.1 mg/kg, iv measured during 60 mins post dose. It is filed as functional. The method in brief:
(§1)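 Male Wistar rats (200–290 g) anaesthetized with thiopental 70 mg/kg i.p., maintained at 30 µg/kg/min; body temperature 36–37 °C. Carotid catheter recorded MAP and HR; jugular catheter for infusion. After 40 min of saline/thiopental infusion (1.2 ml/h), 0.1 mg/kg given as i.v. bolus (time 0). Signals sampled at 100 Hz. Maximal change from time 0 over 60 min, and its time, recorded. Saline vehicle control; n = 4–5.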

Data set [2] deals with Rattus norvegicus. The experiment in a line: Hypertensive activity in anesthetized Wistar rat assessed as maximal increase in mean arterial blood pressure at 0.1 mg/kg, iv measured during 60 mins post dose. It is filed as […], organism-based. Further details: dose 0.1 mg/kg, route intravenous. The following applies: in vivo, 1 h. The method in brief:
as §1

In data set [3] the target is T1, Adrenergic receptor alpha-2 (Rattus norvegicus, UniProt P22086+P19328+P22909).
T1 sequence (P22086 whole entry): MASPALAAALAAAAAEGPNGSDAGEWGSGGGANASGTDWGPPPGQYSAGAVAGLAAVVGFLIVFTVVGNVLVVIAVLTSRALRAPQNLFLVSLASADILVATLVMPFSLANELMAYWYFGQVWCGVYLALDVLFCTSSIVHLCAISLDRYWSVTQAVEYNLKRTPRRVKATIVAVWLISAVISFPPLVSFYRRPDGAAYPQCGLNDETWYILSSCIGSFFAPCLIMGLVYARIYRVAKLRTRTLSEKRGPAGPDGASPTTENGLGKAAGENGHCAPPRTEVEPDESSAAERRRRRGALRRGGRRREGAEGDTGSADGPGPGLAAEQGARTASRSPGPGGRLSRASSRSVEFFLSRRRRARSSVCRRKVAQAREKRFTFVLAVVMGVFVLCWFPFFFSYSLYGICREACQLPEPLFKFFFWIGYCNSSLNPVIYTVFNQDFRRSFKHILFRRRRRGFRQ
T1 sequence (P19328 whole entry): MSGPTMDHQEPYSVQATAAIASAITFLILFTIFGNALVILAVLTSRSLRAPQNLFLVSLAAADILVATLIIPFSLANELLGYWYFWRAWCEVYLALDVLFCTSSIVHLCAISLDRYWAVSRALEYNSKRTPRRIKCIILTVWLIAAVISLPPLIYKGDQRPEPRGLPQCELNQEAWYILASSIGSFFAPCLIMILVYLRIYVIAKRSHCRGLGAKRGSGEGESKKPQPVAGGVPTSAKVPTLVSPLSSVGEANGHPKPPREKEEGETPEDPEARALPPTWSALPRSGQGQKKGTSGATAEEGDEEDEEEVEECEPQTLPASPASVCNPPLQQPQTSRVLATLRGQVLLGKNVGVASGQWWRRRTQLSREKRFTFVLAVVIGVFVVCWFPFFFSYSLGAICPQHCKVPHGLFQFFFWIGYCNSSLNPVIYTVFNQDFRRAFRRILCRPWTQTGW
T1 sequence (P22909 whole entry): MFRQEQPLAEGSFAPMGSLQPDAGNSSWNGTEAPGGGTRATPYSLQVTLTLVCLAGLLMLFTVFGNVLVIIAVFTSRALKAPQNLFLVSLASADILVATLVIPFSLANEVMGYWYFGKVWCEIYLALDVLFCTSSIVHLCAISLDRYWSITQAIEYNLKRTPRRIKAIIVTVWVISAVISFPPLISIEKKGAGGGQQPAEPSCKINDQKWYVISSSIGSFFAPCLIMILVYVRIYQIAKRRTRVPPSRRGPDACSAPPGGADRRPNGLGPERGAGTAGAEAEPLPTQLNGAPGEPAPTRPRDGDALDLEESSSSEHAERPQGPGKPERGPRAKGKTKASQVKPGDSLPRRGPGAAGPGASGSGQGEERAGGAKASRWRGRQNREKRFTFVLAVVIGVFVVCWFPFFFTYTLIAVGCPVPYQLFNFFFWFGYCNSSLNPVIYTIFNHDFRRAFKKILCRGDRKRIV
The experiment in a line: Displacement of [3H]RX821002 from alpha2-adrenoceptor in Sprague-Dawley rat brain membranes after 45 mins by liquid scintillation counting. Format: cell membranes, Membrane. The method in brief:
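Crude P2 membranes from brains of male Sprague-Dawley rats (250–280 g), 0.2–0.3 mg protein. Radioligand 1 nM [3H]RX821002 (α2) or [3H]prazosin (α1); 11 concentrations of compound, 0.1 nM–100 µM. Non-specific binding: 10 µM rauwolscine (α2) or 10 µM phenylephrine (α1). Triplicate incubation, RT, 45 min. PEI-soaked glass-fibre filtration, then scintillation counting. Ki by Cheng-Prusoff; 3–4 experiments, or one for low-affinity compounds.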
In general terms: Displacement assays read how much labelled ligand stays bound in the presence of the test substance.

Data set [4] relates to Rattus norvegicus. Nature of the data set: Hypertensive activity in anesthetized Wistar rat assessed as time required for maximal increase in mean arterial blood pressure at 0.1 mg/kg, iv measured during 60 mins post dose. It is filed as organism-based. Set-up: dose 0.1 mg/kg, route intravenous. The following applies: in vivo, 1 h. The method in brief: as §1
The target in the next data set is Nischarin (Rattus norvegicus, UniProt Q4G017). The experiment in a line: Displacement of […] from imidazoline I1 receptor in Sprague-Dawley rat kidney membranes after 45 mins by liquid scintillation counting. It is filed as cell membranes, Membrane.
Nischarin, sequence (Q4G017 whole entry): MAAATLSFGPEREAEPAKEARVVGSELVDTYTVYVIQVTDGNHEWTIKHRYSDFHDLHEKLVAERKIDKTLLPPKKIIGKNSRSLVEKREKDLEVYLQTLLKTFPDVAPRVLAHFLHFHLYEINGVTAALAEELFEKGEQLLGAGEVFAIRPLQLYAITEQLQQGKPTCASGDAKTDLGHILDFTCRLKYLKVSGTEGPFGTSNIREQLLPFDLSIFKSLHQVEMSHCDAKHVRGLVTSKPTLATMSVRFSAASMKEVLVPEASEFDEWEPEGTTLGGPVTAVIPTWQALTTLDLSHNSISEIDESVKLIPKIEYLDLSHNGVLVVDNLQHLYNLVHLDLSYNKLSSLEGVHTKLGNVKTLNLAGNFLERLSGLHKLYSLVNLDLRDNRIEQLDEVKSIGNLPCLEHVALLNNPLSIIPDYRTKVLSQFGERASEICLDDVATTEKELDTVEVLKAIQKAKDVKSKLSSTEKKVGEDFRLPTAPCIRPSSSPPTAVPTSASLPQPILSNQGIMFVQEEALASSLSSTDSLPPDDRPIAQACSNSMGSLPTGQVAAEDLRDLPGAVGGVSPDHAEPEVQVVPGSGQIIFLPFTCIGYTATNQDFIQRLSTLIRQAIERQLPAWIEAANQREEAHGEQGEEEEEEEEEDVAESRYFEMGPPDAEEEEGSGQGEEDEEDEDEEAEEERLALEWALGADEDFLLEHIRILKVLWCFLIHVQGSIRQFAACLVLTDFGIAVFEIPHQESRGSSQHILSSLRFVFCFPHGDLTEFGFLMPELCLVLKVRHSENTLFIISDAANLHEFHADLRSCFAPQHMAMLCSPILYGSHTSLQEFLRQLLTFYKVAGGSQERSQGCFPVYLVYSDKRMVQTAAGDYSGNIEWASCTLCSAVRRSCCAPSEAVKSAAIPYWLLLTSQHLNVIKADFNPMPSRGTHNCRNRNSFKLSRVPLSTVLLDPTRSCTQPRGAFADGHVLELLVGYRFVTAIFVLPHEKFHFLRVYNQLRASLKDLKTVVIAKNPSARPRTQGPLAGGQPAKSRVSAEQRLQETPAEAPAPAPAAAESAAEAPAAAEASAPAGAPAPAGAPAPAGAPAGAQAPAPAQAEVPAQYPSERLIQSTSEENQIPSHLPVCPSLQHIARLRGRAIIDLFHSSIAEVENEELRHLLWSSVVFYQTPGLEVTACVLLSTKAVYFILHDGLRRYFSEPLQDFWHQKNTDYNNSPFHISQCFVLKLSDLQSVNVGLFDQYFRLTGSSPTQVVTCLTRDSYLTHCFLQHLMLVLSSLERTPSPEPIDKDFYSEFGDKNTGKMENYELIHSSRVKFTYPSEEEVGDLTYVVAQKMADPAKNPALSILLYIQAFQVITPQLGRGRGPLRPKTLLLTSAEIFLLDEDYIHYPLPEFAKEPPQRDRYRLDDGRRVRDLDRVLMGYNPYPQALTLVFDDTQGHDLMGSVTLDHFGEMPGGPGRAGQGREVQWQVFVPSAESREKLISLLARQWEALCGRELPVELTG
Data set [5] can be described thus: Displacement of […] from imidazoline I2 receptor in Sprague-Dawley rat kidney membranes after 45 mins by liquid scintillation counting. It is filed as cell membranes, Membrane.
For data set [6], the system named is Rattus norvegicus. The experiment in a line: Hypotensive activity in anesthetized Wistar rat assessed as maximal reduction in mean arterial blood pressure at 0.1 mg/kg, iv measured during 60 mins post dose. It is filed as functional. The method in brief:
as §1

Data set [7] concerns Rattus norvegicus. Nature of the data set: Cardiovascular activity in anesthetized Wistar rat assessed as time required for maximal reduction in heart rate at 0.1 mg/kg, iv measured during 60 mins post dose. It is filed as functional. The method in brief:
as §1

By Ki is commonly meant a dissociation constant, usually derived from enzyme kinetics or from competition with a known ligand. Read a low Ki as higher affinity. For orientation: IC50 means the concentration needed to halve the response being measured. For `Fc1ccc2cnn(CC3=NCCN3)c2c1`, the Activity in the data set on Rattus norvegicus [1] is listed as 52 bpm; in the data set with Rattus norvegicus [2], 23.6 mmHg; in the data set with Rattus norvegicus [6] it was 12.7 mmHg. Further, the inhibition constant Ki in data set [3] was found to be 29.73 nM; in data set [5], 8.19 nM. Further, the Time in the data set on Rattus norvegicus [4] was 4 min; in the data set on Rattus norvegicus [7], 5 min. The compound also showed an IC50 at Nischarin of 33500 nM.

For `Fc1ccc2c(cnn2CC2=NCCN2)c1`, the values for the Activity in the data set with Rattus norvegicus [1], in the data set with Rattus norvegicus [2] and in the data set with Rattus norvegicus [6] were 12 bpm, 0.8 mmHg and 7.2 mmHg, respectively. In addition, the Ki was 32.17 nM in data set [3] and 10.4 nM in data set [5]. In addition, the Time with Rattus norvegicus [4] is 2 min; with Rattus norvegicus [7] it was 38 min. The same compound returned a 50% inhibitory concentration (IC50) at Nischarin of 2420 nM.

For the compound `Fc1ccc2cnn(N=C3NCCN3)c2c1`, the values for the Activity with Rattus norvegicus [1], in the data set with Rattus norvegicus [2] and in the data set with Rattus norvegicus [6] were 118 bpm, 24.8 mmHg and 36 mmHg, respectively. In addition, the inhibition constant Ki stood at 26.2 nM in data set [3] and 22000 nM in data set [5]. For the same compound, the Time in the data set on Rattus norvegicus [4] turned out to be 3 min; with Rattus norvegicus [7], 2 min. Besides, the concentration for half-maximal inhibition (IC50) on Nischarin came to 20700 nM.

As for `Fc1cccc2cnn(N=C3NCCN3)c12`, the Activity in the data set with Rattus norvegicus [1] amounted to 128 bpm; in the data set on Rattus norvegicus [2] it was 21.1 mmHg; in the data set on Rattus norvegicus [6], 59.4 mmHg. In addition, the figures for the Ki in data set [3] and in data set [5] were 30.97 nM and 349000 nM, respectively. For the same compound, the results for the Time with Rattus norvegicus [4] and in the data set with Rattus norvegicus [7] were 4 min and 10 min, respectively. The compound further came in with a half-maximal inhibitory concentration (IC50) at Nischarin of 7740 nM.

Regarding `Fc1ccc2c(cnn2N=C2NCCN2)c1`, the Activity is on record as 61 bpm in the data set on Rattus norvegicus [1], 14.6 mmHg with Rattus norvegicus [2] and 8.6 mmHg with Rattus norvegicus [6]. Besides, the Ki was determined as 64.33 nM in data set [3] and 5700 nM in data set [5]. Besides, the Time in the data set with Rattus norvegicus [4] is on record as 2 min; in the data set with Rattus norvegicus [7] it was 5 min. Further, at Nischarin, the IC50 turned out to be 91.6 nM.
